≈ marks a conversion by molar mass, not a printed value. Calls of active or inactive are those of the source. The calls are words filed in the database; no cut-off is given here.

Data set [1] concerns HCT-116. Kind of data set: Cytotoxicity against human HCT116 cells assessed as reduction in cell viability at 50 nM after 72 hrs by MTT assay. Format: cell-based. The following applies: hct-116, 72 h, 0.05 µM. An outline of the steps:
(§1)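 HCT-116 cells exposed to TGF-β1 (10 ng/mL) alone or combined with test agent at 2, 10 or 50 nM for 24, 48 or 72 h. Viability read by MTT (formazan in DMSO, 570 nm).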
For orientation: Formazan colour is commonly taken as a measure of viable cells.

Data set [2] concerns HCT-116. Kind of data set: Cytotoxicity against human HCT116 cells at 2 to 50 nM after 24 to 48 hrs in presence of TGF-beta1 by MTT assay. Particulars: hct-116, 0.05 µM. Format: cell-based. Summed up:
as §1

Data set [3] in a line: Stability of compound in intestinal fluid at pH 6.8 at 1 uM after 4 hrs by LC-MS/MS analysis.
The subject of data set [4] is HCT-116. As to the kind of experiment: Antitumor activity against human HCT116 cells xenografted in BALB/c nude mouse assessed as tumor growth inhibition at 5 mg/kg, ip administered daily for 21 consecutive days relative to control. Format: functional. The following applies: HCT-116, ip, read-out: TGI. Summed up:
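Male BALB/c nude mice, 3–5 weeks old, inoculated subcutaneously with 1 × 10^7 HCT-116 cells. At about 75 mm³ tumor volume, randomized (n = 8/group) and dosed intraperitoneally daily. Volume by caliper as d² × D/2. At the end, tumors excised and weighed; inhibition = (Wcontrol − Wtreated)/Wcontrol × 100%.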
A general note: In xenograft studies the graft and the host belong to different species.

Data set [5] is described as follows: Stability of compound in human HCT116 cells at 1 uM after 4 hrs by LC-MS/MS analysis. The following applies: hct-116, 4 h. Format: ADME, cell-based.
For data set [6], the system named is HCT-116. Kind of data set: Antimetastatic activity against human HCT116 cells xenografted in BALB/c nude mouse model assessed as reduction in lung metastatic tumor at 2 to 4 mg/kg, ip administered thrice a week for 6 consecutive weeks by H and E staining-based assay. It counts as functional, organism-based. Summed up:
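BALB/c nude mice received HCT-116 cells into the tail vein, then were randomized and dosed intraperitoneally (1, 2 or 4 mg/kg) three times weekly. Body weight recorded weekly. Lungs sectioned (4 μm), H&E stained, and nodule number and area scored blinded in three sections per mouse. Nodule counts n = 4–6 per group.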

A short description of data set [7]: Solubility of compound in phosphate buffer at pH 7.4 after 8 hrs by HPLC analysis. It counts as physicochemical. Summed up: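 Compound was shaken in 50 mM phosphate buffer (pH 7.4) at 20 °C, centrifuged, and the supernatant analysed by HPLC. Conditions were a C18 column, acetonitrile–water 60/40 (v/v) at 1.0 mL/min, with detection at 254 nm. Run in triplicate.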

The test system of data set [8] is U-87 MG. As to the kind of experiment: Antiproliferative activity against human U87MG cells after 72 hrs by MTT assay. Format: functional, cell-based, U-87MG ATCC. An outline of the steps:
(§2)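 Cells grown in RPMI 1640 with 10% FBS in 96-well plates overnight, then exposed to test agents in triplicate for 72 h. MTT (5 mg/mL stock) added for the last 4 h, formazan dissolved in DMSO, absorbance read at 570 nm. Inhibition = (1 − OD treated/OD control) × 100%.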

The subject of data set [9] is HCT-116. Kind of data set: Antiproliferative activity against human HCT116 cells after 72 hrs by MTT assay. Format: functional, cell-based. Particulars: HCT-116, 72 h. An outline of the steps:
as §2

For a further data set, the system named is K562. Kind of data set: Antiproliferative activity against human K562 cells after 72 hrs by MTT assay. It counts as functional, cell-based. Particulars: K562, 72 h. Summed up:
as §2

In the next data set the test system is HT-29. Kind of data set: Antiproliferative activity against human HT-29 cells after 72 hrs by MTT assay. Particulars: HT-29, 72 h. It counts as functional, cell-based. An outline of the steps:
as §2

In a further data set the test system is SW-620. As to the kind of experiment: Antiproliferative activity against human SW620 cells after 72 hrs by MTT assay. Format: functional, cell-based. Particulars: SW-620, 72 h. Summed up:
as §2

Another data set deals with HCT-8. Kind of data set: Antiproliferative activity against human HCT8 cells after 72 hrs by MTT assay. It counts as functional, cell-based. The following applies: HCT-8, 72 h. An outline of the steps: as §2
A short description of data set [10]: Antiproliferative activity against human CCD-841 cells after 72 hrs by MTT assay. Particulars: CCD-841, 72 h. It counts as cell-based. An outline of the steps:
as §2

Data set [11] can be described thus: Half life in Sprague-Dawley rat at 20 mg/kg, iv after 4 hrs by LC-MS/MS analysis. Format: ADME, organism-based. The following applies: in vivo.
Data set [12] has as its system HCT-116. As to the kind of experiment: Induction of ROS accumulation in human HCT116 cells at 1 to 10 uM up to 3 hrs by DCFH-DA staining-based fluorescence spectrometric analysis. It counts as functional, cell-based. Summed up:
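HCT-116 and CCD-841 cells treated in triplicate at 1, 5 and 10 μM for 1, 2 and 3 h. Intracellular ROS stained with DCFH-DA and fluorescence read on a microplate reader. Values expressed relative to DMSO control, from three separate experiments.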

The subject of data set [13] is HCT-116. Kind of data set: Induction of ROS accumulation in human HCT116 cells at 10 uM after 3 hrs by DCFH-DA staining-based fluorescence microscopic analysis. Format: functional, cell-based. Summed up:
(§3)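 HCT-116 or CCD-841 cells treated at 10 μM for 3 h, stained with DCFH-DA, and imaged by fluorescence microscopy for green-fluorescent cells.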

Data set [14] can be described thus: Induction of ROS accumulation in human CCD-841 cells at 10 uM after 3 hrs by DCFH-DA staining-based fluorescence microscopic analysis. Format: cell-based. The following applies: ccd-841, 3 h. An outline of the steps:
as §3

A further data set concerns Mus musculus. As to the kind of experiment: Toxicity in BALB/c nude mouse xenografted with human HCT116 cells assessed as loss of body weight at 4 mg/kg, ip administered thrice a week for 6 consecutive weeks. Particulars: in vivo. It counts as organism-based. An outline of the steps: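 Lung metastasis model: HCT-116 cells in serum-free medium injected into tail vein of BALB/c nude mice, then randomized and given vehicle or compound ip (1, 2 or 4 mg/kg) three times a week. Body weight recorded weekly, survival monitored (n = 6); mice sacrificed after 40 days and lungs examined by H&E histology.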

Data set [15] concerns HCT-116. As to the kind of experiment: Inhibition of TGF-beta1-induced increase in expression levels of MMP-9 protein in human HCT116 cells after 48 hrs by Western blot analysis. It counts as functional, cell-based. An outline of the steps: (§4)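 HCT-116 cells treated with or without TGF-β1 (10 ng/mL) for 48 h, with or without test agent. Lysates (20 μg/lane) run on 7.5% SDS-PAGE and transferred to PVDF. Probed for p-Akt (Ser473), Akt, p-GSK-3β (S9), GSK-3β, E-cadherin, MMP-9 and β-actin, detected by ECL. Densitometry relative to β-actin or total protein. Three independent experiments.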

Data set [16] relates to HCT-116. As to the kind of experiment: Induction of ROS accumulation in human HCT116 cells up to 3 hrs in presence of GSH by DCFH-DA staining-based fluorescence microscopic analysis. It counts as functional, cell-based.
Data set [17] has as its system U-87 MG. Kind of data set: Antiproliferative activity against human U87MG cells after 72 hrs in presence of ligustrazine by MTT assay. It counts as functional, cell-based, U-87MG ATCC. An outline of the steps:
as §2

For data set [18], the system named is HCT-116. Kind of data set: Inhibition of IL-1beta-mediated adhesion of human rhodamine 123-labeled HCT116 cells to HUVEC at 50 nM after 1 hr by fluoresence assay. It counts as functional, cell-based. An outline of the steps: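 HUVEC monolayers pretreated with or without IL-1β (1 ng/mL) for 4 h, then washed. Rhodamine 123-labeled HCT-116 cells added with vehicle or test agent (2, 10, 50 nM) at 37 °C for 1 h. Non-adherent cells washed off; percent adhered cells determined by fluorescence microscopy. Three separate experiments.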

Data set [19] concerns the target RAC-alpha serine/threonine-protein kinase (Homo sapiens) (UniProt P31749). As to the kind of experiment: Inhibition of TGF-beta1-induced AKT phosphorylation in human HCT116 cells at 50 nM after 48 hrs by Western blot analysis. It counts as cell-based. An outline of the steps:
as §4
In general terms: A western blot detects proteins with antibodies after separation by electrophoresis.

Chain of RAC-alpha serine/threonine-protein kinase (Homo sapiens) (P31749 whole entry): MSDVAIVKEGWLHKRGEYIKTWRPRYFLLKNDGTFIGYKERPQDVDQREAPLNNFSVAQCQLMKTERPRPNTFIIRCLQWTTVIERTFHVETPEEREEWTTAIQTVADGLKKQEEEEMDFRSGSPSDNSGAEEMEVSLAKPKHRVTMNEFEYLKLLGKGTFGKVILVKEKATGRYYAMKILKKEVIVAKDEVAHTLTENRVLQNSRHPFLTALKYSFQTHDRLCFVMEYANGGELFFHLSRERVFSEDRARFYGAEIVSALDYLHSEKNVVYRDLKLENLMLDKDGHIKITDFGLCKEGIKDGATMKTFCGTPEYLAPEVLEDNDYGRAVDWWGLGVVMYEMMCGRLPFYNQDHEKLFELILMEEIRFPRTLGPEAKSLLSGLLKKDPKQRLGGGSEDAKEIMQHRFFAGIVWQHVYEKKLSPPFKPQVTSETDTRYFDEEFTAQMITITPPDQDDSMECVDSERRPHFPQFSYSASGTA

On to `Cc1nc(C)c(/C=C/C(=O)N2CCC=C(Cl)C2=O)nc1C`, for which the Activity result in the data set on HCT-116 [1] is on record as “Toxic”; with HCT-116 [2], “Non-Toxic”; in data set [14], “Toxic”; with Mus musculus, “Non-Toxic”. The Stability entry in data set [3] and in data set [5] was “Stable” throughout. Also, the inhibition in vivo at 5 mg/kg in the data set on HCT-116 [4] was determined as 71.4%. Besides, the outcome with HCT-116 [6], in the data set on HCT-116 [12] and in the data set with HCT-116 [13] was Active. Also, the solubility (as a rule, the concentration that dissolves in the medium under given conditions) at 8 h in data set [7] came out at 74.6 µg/mL (≈ 244 µM). Moreover, the IC50 (in general, the point on the concentration scale where inhibition reaches its midpoint) in the data set with U-87 MG [8] is 3.43 µM; in the data set on HCT-116 [9] it was 0.3 µM; with K562 it was 250 nM; with HT-29 it was 540 nM; with SW-620 it was 870 nM; in the data set on HCT-8, 1210 nM. The IC50 in [10] is 51.6 µM. For the same molecule, the half-life (commonly the time in which the quantity being followed falls by half) in [11] is 130 min. In the data set on HCT-116 [15], the inhibition result is “Dose-dependent effect”. In addition, in the data set with HCT-116 [16], the result was inactive.
In the case of `COc1cc(/C=C/C(=O)N2CCC=CC2=O)cc(OC)c1OC` [PIPLARTINE], the Activity result in the data set on HCT-116 [2] was “Non-Toxic”; in data set [14] it was “Toxic”; in the data set with Mus musculus, “Non-Toxic”. Further, the inhibition in vivo at 5 mg/kg in the data set with HCT-116 [4] turned out to be 60.6%. In data set [7], this molecule registered a solubility at 8 h of 0.32 µg/mL (≈ 1.01 µM). For the same molecule, the half-inhibitory concentration (IC50) is 17.3 µM in the data set with U-87 MG [8]; 8.13 µM in the data set with HCT-116 [9]; 5050 nM in the data set with K562; 16.1 µM in the data set with U-87 MG [17]; 2650 nM in the data set on HT-29; 4620 nM with SW-620. Further, the IC50 stood at 4100 nM in the data set with HCT-8 and 44.3 µM in data set [10]. In data set [11], this molecule showed a half-life of 172 min. In the data set on HCT-116 [13], the result was Active. Also, the inhibition result (in the data set with HCT-116 [18]; in [19]) was “Active” in each case.

For the origin of these results see ChEMBL document CHEMBL4033788, “Novel Ligustrazine-Based Analogs of Piperlongumine Potently Suppress Proliferation and Metastasis of Colorectal Cancer Cells in Vitro and in Vivo” (J Med Chem, 2018).
